In assay [1] the test system is Enterococcus faecium. The assay is described as follows: In vitro minimum inhibitory concentration against Vancomycin resistant Enterococci faecium upon incubation at 37 degree C for 16 to 24 hr by dissolving in DMSO (1%). It counts as functional. The gist of the method: (§1)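 Broth microdilution (modified NCCLS M7-A4). Enterococci grown to log phase in brain-heart infusion broth, seeded at (3-7) × 10⁵ CFU/mL. Compounds 2-fold diluted from DMSO stocks, 20 to 1.25 µg/mL, final 1% DMSO, in duplicate. Incubated 37 °C, 16-24 h, with shaking. OD600 read.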

Assay [2] concerns Enterococcus faecium. The assay is described as follows: In vitro minimum inhibitory concentration against Enterococcus fecium upon incubation at 37 degree C for 16 to 24 hr by dissolving in DMSO (1%). It counts as functional. The method in brief: as §1
For assay [3], the system named is Staphylococcus aureus. The assay is described as follows: In vitro minimum inhibitory concentration against Staphylococcus aureus upon incubation at 37 degree C for 16 to 24 hr by dissolving in DMSO (1%). It counts as functional.
The next assay concerns Bacillus subtilis. The assay is described as follows: In vitro minimum inhibitory concentration against Bacillus subtilis upon incubation at 37 degree C for 16 to 24 h. It counts as functional.
In assay [4] the test system is Staphylococcus aureus. The assay is described as follows: In vitro minimum inhibitory concentration against Methicillin-resistant Staphylococcus aureus upon incubation at 37 degree C for 16 to 24 hr by dissolving in DMSO (1%). It counts as functional. The method in brief: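 Broth microdilution (modified NCCLS M7-A4). Staphylococci grown to log phase in Luria broth, seeded at (3-7) × 10⁵ CFU/mL. Compounds 2-fold diluted from DMSO stocks, 20 to 1.25 µg/mL, final 1% DMSO, in duplicate. Incubated 37 °C, 16-24 h, with shaking. OD600 read.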

Assay [5] relates to Enterococcus faecalis. Nature of the assay: In vitro minimum inhibitory concentration against Enterococcus faecalis upon incubation at 37 degree C for 16 to 24 hr by dissolving in DMSO (1%). It counts as functional. The method in brief:
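Log-phase E. faecalis was grown in brain-heart infusion broth and seeded at (3-7) × 10^5 CFU/mL. Duplicate 2-fold dilutions ran from 20 to 1.25 µg/mL, final 1% DMSO. After 16-24 h at 37 °C with shaking, OD600 was read.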

Assay [6] deals with DNA polymerase III PolC-type (Bacillus subtilis (strain 168), UniProt P13267). Nature of the assay: Inhibitory concentration against Bacillus subtilis DNA polymerase IIIC using [3H]dTMP 250 pM (30 degree C for 10 min). The gist of the method:
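Homogeneous recombinant B. subtilis pol IIIC, 0.025-0.06 units, acted on activated calf thymus DNA with Mg2+, DTT, glycerol, dATP, dCTP, dTTP and [3H]dTTP, without dGTP. Compounds were serially diluted from DMSO. Reactions ran 10 min at 30 °C, were stopped with TCA-pyrophosphate, and the filter-collected precipitate was scintillation counted. Apparent Ki was read directly from this truncated assay; average standard deviation ±44%.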

Assay [7] deals with Staphylococcus aureus. The assay is described as follows: In vitro minimum inhibitory concentration against Staphylococcus aureus (Smith) upon incubation at 37 degree C for 16 to 24 hr by dissolving in DMSO (1%). It counts as functional.
In assay [8] the test system is Staphylococcus aureus. Nature of the assay: Effect on survival of staphylococcus aureus (Smith) ip-infected mice at a concentration 10 mg/kg. Type of assay: functional. The method in brief: (§2)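 Male pathogen-free Swiss-Webster mice (20-24 g), groups of five, infected ip with ca. 10⁸ CFU log-phase S. aureus Smith (grown 37 °C in LB, washed, in 0.5 mL LB). Single ip dose 15 min post-infection, in 10% DMSO/peanut oil or PBS. Survivors counted at 72 h post-infection.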

The subject of assay [9] is Staphylococcus aureus. Nature of the assay: Serum effect on MIC against Staphylococcus aureus (Smith) as ratio of MIC value in presence and absence of 50% fetal calf serum. Type of assay: functional. The method in brief:
(§3)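 Broth microdilution MIC was repeated with 50% fetal calf serum added to the growth medium (LB for S. aureus, brain-heart infusion broth for E. faecalis). The inoculum was (3-7) × 10^5 CFU/mL in 1% DMSO, incubated at 37 °C for 16-24 h, and read by OD600. The serum effect is the MIC with serum relative to the MIC without serum.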

Assay [10] relates to Staphylococcus aureus. The assay is described as follows: Effect on survival of staphylococcus aureus (Smith) ip-infected mice at a concentration 20 mg/kg. It counts as functional. The method in brief:
as §2

Assay [11] concerns Enterococcus faecalis. Nature of the assay: Serum effect on MIC of compound was measured against Enterococcus faecalis as ratio of MIC value in presence and absence of 50% fetal calf serum. It counts as functional. The method in brief:
as §3

≈ marks a conversion by molar mass, not a printed value.

Sequence of DNA polymerase III PolC-type (P13267 whole entry, the tested form may be a part): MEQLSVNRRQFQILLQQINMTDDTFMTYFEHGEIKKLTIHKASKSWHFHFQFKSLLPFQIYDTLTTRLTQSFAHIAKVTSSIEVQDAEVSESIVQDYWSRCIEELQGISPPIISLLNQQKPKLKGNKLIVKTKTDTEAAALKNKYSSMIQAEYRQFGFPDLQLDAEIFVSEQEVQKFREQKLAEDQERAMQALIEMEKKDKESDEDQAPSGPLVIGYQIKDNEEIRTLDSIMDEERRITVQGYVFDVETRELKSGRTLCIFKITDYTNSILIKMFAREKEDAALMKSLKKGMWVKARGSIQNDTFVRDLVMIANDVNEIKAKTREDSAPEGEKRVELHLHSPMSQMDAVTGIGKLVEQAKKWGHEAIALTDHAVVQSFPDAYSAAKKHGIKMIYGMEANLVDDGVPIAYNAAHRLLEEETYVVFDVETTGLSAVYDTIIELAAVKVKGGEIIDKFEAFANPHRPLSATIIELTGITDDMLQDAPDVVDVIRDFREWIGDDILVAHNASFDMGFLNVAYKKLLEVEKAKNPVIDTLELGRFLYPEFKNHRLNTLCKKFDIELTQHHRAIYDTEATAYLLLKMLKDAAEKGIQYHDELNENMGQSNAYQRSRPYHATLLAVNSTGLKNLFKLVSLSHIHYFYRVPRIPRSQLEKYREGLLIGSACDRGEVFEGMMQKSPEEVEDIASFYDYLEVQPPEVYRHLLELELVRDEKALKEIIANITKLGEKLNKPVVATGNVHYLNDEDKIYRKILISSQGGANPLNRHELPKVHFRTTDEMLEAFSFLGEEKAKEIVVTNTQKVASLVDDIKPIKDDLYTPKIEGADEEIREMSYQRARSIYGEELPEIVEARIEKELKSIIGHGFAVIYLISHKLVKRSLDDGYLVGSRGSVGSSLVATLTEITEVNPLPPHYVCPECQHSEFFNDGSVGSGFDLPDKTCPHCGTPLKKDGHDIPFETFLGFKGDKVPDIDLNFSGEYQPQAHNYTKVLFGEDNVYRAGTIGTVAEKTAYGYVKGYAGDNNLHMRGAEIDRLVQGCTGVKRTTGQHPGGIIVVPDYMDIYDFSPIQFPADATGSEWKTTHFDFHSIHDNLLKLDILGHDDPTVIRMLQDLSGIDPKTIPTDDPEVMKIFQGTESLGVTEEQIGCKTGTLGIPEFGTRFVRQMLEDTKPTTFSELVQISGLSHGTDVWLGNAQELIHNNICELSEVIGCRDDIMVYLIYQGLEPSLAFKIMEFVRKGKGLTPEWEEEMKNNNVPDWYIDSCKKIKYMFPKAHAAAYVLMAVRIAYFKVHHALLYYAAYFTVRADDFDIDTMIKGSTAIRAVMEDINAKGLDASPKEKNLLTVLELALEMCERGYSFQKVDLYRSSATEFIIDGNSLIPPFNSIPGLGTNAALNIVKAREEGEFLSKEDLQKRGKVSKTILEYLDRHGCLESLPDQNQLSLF

Usually MIC stands for the lowest concentration that inhibits growth of the organism. Higher therefore signals weaker potency. A word on the Ki: it is a measure of affinity in units of concentration, obtained from inhibition or displacement. A low value points to tighter binding. Regarding `CCc1cc(Nc2cc(=O)n(CCOC(C)=O)c(=O)[nH]2)ccc1C`, the minimum inhibitory concentration (MIC) against Enterococcus faecium [1] is 5 µg/mL (≈ 15.1 µM); against Enterococcus faecium [2], 5 µg/mL (≈ 15.1 µM); against Staphylococcus aureus [3], 5 µg/mL (≈ 15.1 µM); in the assay with Bacillus subtilis, 1.25 µg/mL (≈ 3.77 µM); against Staphylococcus aureus [4], 5 µg/mL (≈ 15.1 µM); against Enterococcus faecalis [5], 5 µg/mL (≈ 15.1 µM). The compound also displayed an MIC in the assay with Staphylococcus aureus [7] of 3.75 µg/mL (≈ 11.3 µM). Further, the Ki in assay [6] came to 120 nM.
With `CCc1cc(Nc2cc(=O)n(CCOCCOC)c(=O)[nH]2)ccc1C`, the Activity in the assay with Staphylococcus aureus [8] amounted to 2. The MIC in the assay with Enterococcus faecium [1], against Enterococcus faecium [2], against Staphylococcus aureus [3], in the assay on Staphylococcus aureus [4] and against Enterococcus faecalis [5] was 5 µg/mL (≈ 14.4 µM) throughout. Further, in the assay on Staphylococcus aureus [9], the “MIC+/MIC-” value came to 5.5.
With `CCc1cc(Nc2cc(=O)n(CCCCCN)c(=O)[nH]2)ccc1C.Cl`, the MIC in the assay on Enterococcus faecium [1] was > 20 µg/mL; in the assay on Enterococcus faecium [2] it was 20 µg/mL; against Staphylococcus aureus [3], 5 µg/mL; in the assay on Bacillus subtilis, < 1.25 µg/mL; against Staphylococcus aureus [4], 10 µg/mL; in the assay on Enterococcus faecalis [5] it was > 20 µg/mL. The same compound showed an MIC against Staphylococcus aureus [7] of 10 µg/mL. In addition, in [6], the Ki was found to be 185 nM.
Consider `CN[C@H](CC(C)C)C(=O)N[C@H]1C(=O)N[C@@H](CC(N)=O)C(=O)N[C@H]2C(=O)N[C@H]3C(=O)N[C@H](C(=O)N[C@H](C(=O)O)c4cc(O)cc(O)c4-c4cc3ccc4O)[C@H](O)c3ccc(c(Cl)c3)Oc3cc2cc(c3O[C@@H]2O[C@H](CO)[C@@H](O)[C@H](O)[C@H]2O[C@H]2C[C@](C)(N)[C@H](O)[C@H](C)O2)Oc2ccc(cc2Cl)[C@H]1O` [VANCOMYCIN], for which the Activity in the assay on Staphylococcus aureus [8] and with Staphylococcus aureus [10] was 5 each time. Moreover, the MIC in the assay with Enterococcus faecium [1] was > 20 µg/mL; in the assay with Enterococcus faecium [2] it was 1.25 µg/mL (≈ 0.863 µM); in the assay on Staphylococcus aureus [4], 0.625 µg/mL (≈ 0.431 µM); in the assay on Enterococcus faecalis [5], 0.625 µg/mL (≈ 0.431 µM).
Take `CCc1cc(Nc2cc(=O)n(CCCCNS(=O)(=O)c3ccc(C)cc3)c(=O)[nH]2)ccc1C`: the MIC in the assay on Enterococcus faecium [1] was 5 µg/mL (≈ 10.6 µM); in the assay on Enterococcus faecium [2], 5 µg/mL (≈ 10.6 µM); in the assay on Staphylococcus aureus [3], 5 µg/mL (≈ 10.6 µM); against Bacillus subtilis it was 5 µg/mL (≈ 10.6 µM); with Staphylococcus aureus [4], > 20 µg/mL; with Enterococcus faecalis [5] it was 5 µg/mL (≈ 10.6 µM). This compound gave an MIC against Staphylococcus aureus [7] of 5 µg/mL (≈ 10.6 µM). Besides, the Ki in assay [6] came out at 230 nM.
As for `CCc1cc(Nc2cc(=O)n(CCCCCCCCCO)c(=O)[nH]2)ccc1C`, the MIC in the assay on Enterococcus faecium [1] is 2.5 µg/mL (≈ 6.45 µM); in the assay with Enterococcus faecium [2] it was 2.5 µg/mL (≈ 6.45 µM); against Staphylococcus aureus [3], 20 µg/mL (≈ 51.6 µM); against Bacillus subtilis, < 1.25 µg/mL; against Staphylococcus aureus [4], 20 µg/mL (≈ 51.6 µM); with Enterococcus faecalis [5], 2.5 µg/mL (≈ 6.45 µM). In the assay on Staphylococcus aureus [7], this compound returned a minimum inhibitory concentration (MIC) of 2.5 µg/mL (≈ 6.45 µM). Moreover, the “MIC+/MIC-” value in the assay on Staphylococcus aureus [9] is >32. For the same compound, the Ki in assay [6] stood at 87 nM.
Turning to `CCc1cc(Nc2cc(=O)n(CCCCCCCCN3CCOCC3)c(=O)[nH]2)ccc1C`, the MIC in the assay on Enterococcus faecium [1] came to 5 µg/mL (≈ 11.3 µM); against Enterococcus faecium [2], 10 µg/mL (≈ 22.6 µM); against Staphylococcus aureus [3] it was 10 µg/mL (≈ 22.6 µM); with Bacillus subtilis it was 2.5 µg/mL (≈ 5.65 µM); against Staphylococcus aureus [4], 20 µg/mL (≈ 45.2 µM); in the assay with Enterococcus faecalis [5] it was 10 µg/mL (≈ 22.6 µM). The minimal inhibitory concentration (MIC) with Staphylococcus aureus [7] stood at 10 µg/mL (≈ 22.6 µM). In addition, the “MIC+/MIC-” value with Enterococcus faecalis [11] is reported as >12.8; in the assay on Staphylococcus aureus [9] it was >7.1. The compound also returned an inhibition constant Ki in assay [6] of 76 nM.
Regarding `CCc1cc(Nc2cc(=O)n(CCCOC)c(=O)[nH]2)ccc1C`, the MIC is 2.5 µg/mL (≈ 7.88 µM) in the assay with Enterococcus faecium [1]; 2.5 µg/mL (≈ 7.88 µM) against Enterococcus faecium [2]; 2.5 µg/mL (≈ 7.88 µM) against Staphylococcus aureus [3]; < 1.25 µg/mL against Bacillus subtilis; 2.5 µg/mL (≈ 7.88 µM) with Staphylococcus aureus [4]; 5 µg/mL (≈ 15.8 µM) against Enterococcus faecalis [5]. Besides, the MIC against Staphylococcus aureus [7] is 2.5 µg/mL (≈ 7.88 µM). Also, in the assay with Staphylococcus aureus [9], the “MIC+/MIC-” value is given as 4.9. This compound also showed a Ki in assay [6] of 120 nM.
In turn, `CCc1cc(Nc2cc(=O)n(CCOCCO)c(=O)[nH]2)ccc1C` yielded an Activity in the assay with Staphylococcus aureus [8] of 4. Also, the minimal inhibitory concentration (MIC) against Enterococcus faecium [1] stood at 2.5 µg/mL (≈ 7.5 µM); against Enterococcus faecium [2], 5 µg/mL (≈ 15 µM); in the assay on Staphylococcus aureus [4], 10 µg/mL (≈ 30 µM); against Enterococcus faecalis [5], 5 µg/mL (≈ 15 µM); with Staphylococcus aureus [7], 5 µg/mL (≈ 15 µM). The “MIC+/MIC-” value with Staphylococcus aureus [9] amounted to 7.5.
Consider `CCc1cc(Nc2cc(=O)n(CCCOC(C)=O)c(=O)[nH]2)ccc1C`, for which the MIC against Enterococcus faecium [1] was found to be 3.75 µg/mL (≈ 10.9 µM); against Enterococcus faecium [2], 5 µg/mL (≈ 14.5 µM); in the assay on Staphylococcus aureus [3], 3.75 µg/mL (≈ 10.9 µM); with Bacillus subtilis, 0.625 µg/mL (≈ 1.81 µM); in the assay with Staphylococcus aureus [4] it was 5 µg/mL (≈ 14.5 µM); in the assay with Enterococcus faecalis [5], 5 µg/mL (≈ 14.5 µM). The compound further came in with a minimal inhibitory concentration (MIC) in the assay on Staphylococcus aureus [7] of 2.5 µg/mL (≈ 7.24 µM). In assay [6], this compound returned a Ki of 120 nM.
